ChEMBL document CHEMBL3785019, “Dihydropyrazole derivatives as telomerase inhibitors: Structure-based design, synthesis, SAR and anticancer evaluation in vitro and in vivo” (Eur J Med Chem, 2016)

Tests used:
[1] = tested on: Bcap37; experiment: Cytotoxicity against human Bcap37 cells after 48 hrs by MTT assay; assay type: functional, cell-based
Summary of the method: (§1)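 Tumor cells in log phase in RPMI 1640 + 10% FBS, seeded at 3×10^4 cells mL-1 and incubated 24 h (37 °C, 5% CO2). Test samples added at pre-set concentrations (6 wells each), doxorubicin as reference; 48 h exposure. MTT (2.5 mg·mL-1 in PBS) added for 4 h, formazan dissolved in DMSO, A570 read.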

[2] = target: Telomerase reverse transcriptase (Homo sapiens, UniProt O14746); experiment: Inhibition of telomerase in human MGC-803 cells after 24 hrs by TRAP-PCR-ELISA assay; assay type: cell-based
Sequence of Telomerase reverse transcriptase (O14746 whole entry): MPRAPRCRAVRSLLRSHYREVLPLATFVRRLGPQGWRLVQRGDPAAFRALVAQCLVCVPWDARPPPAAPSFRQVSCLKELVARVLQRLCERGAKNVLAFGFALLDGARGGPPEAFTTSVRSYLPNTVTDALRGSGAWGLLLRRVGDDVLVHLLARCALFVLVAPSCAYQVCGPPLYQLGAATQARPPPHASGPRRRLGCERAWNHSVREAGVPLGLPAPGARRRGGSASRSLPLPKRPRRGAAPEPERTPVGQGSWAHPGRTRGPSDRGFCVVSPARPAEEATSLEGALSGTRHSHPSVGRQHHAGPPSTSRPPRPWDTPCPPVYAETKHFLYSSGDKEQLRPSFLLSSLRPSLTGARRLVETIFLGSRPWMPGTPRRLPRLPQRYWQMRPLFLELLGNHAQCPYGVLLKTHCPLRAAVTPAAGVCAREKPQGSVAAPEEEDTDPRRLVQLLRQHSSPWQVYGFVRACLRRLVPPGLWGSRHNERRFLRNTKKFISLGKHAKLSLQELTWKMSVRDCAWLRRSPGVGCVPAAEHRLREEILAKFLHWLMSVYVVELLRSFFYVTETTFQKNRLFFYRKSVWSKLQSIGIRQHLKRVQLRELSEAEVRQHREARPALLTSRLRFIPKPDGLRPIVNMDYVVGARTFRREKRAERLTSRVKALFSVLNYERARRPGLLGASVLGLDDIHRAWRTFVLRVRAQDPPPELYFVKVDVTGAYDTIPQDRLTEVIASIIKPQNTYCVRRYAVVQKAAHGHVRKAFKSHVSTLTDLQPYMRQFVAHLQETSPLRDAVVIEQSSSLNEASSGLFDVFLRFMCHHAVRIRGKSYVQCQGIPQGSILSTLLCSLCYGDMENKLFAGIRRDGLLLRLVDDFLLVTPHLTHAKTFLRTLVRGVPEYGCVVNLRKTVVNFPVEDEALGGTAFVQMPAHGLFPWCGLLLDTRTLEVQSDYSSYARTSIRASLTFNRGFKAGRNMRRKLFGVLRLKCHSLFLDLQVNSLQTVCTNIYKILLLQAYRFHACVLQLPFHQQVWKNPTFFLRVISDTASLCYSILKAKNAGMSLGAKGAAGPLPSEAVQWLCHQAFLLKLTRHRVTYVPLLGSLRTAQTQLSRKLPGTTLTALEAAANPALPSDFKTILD
Summary of the method: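 Cells lysed in RIPA on ice for 30 min; extract incubated with TRAP mix at 25 °C for 30 min, then 35 PCR cycles. Products hybridized to DIG probe, captured on streptavidin, detected with peroxidase anti-DIG at 490 nm; mean±SD.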

[3] = tested on: HepG2; experiment: Cytotoxicity against human HepG2 cells after 48 hrs by MTT assay; assay type: functional, cell-based; summary of the method: as §1
[4] = Cytotoxicity against human MGC803 cells after 48 hrs by MTT assay; assay type: functional, cell-based, MGC-803; summary of the method: as §1
[5] = Cytotoxicity against human PC3 cells after 48 hrs by MTT assay; assay type: functional, cell-based, PC-3; conditions: Homo sapiens, PC-3, 48 h; read-out: IC50; summary of the method: as §1
[6] = Homo sapiens, Bcap37, 48 h, read-out: IC50
[7] = Homo sapiens, HepG2, 48 h, read-out: IC50
[8] = Homo sapiens, MGC-803, 48 h, read-out: IC50

C=CCN(CC=C)CC(=O)N1N=C(C)CC1c1cc(Br)ccc1O (stereo not drawn)
IC50 [1, 6]: 4.95 µM | IC50 [2]: 11.8 µM | IC50 [3, 7]: 7.87 µM | IC50 [4, 8]: 10.2 µM | IC50 [5]: 3.09 µM

CC(=O)Oc1ccccc1C1CC(C)=NN1C(=O)CN1CCCCC1C (stereo not drawn)
IC50 [1, 6]: 17.9 µM | IC50 [2]: 6.2 µM | IC50 ([3]; hepg2): Not Active | IC50 [4, 8]: 5.14 µM | IC50 [5]: 11.1 µM

O=C(c1ccccc1)N1N=C(c2cc3ccccc3oc2=O)CC1c1ccccc1 (stereo not drawn)
IC50 [1, 6]: 32.2 µM | IC50 [2]: 8.74 µM | IC50 [3, 7]: 36.6 µM | IC50 [4, 8]: 12.7 µM | IC50 [5]: 5.87 µM

CC1CCCCN1CC(=O)N1N=C(c2cc3ccccc3oc2=O)CC1c1ccccc1 (stereo not drawn)
IC50 ([1]; bcap37): Not Active | IC50 ([3]; hepg2): Not Active | IC50 ([4]; mgc-803): Not Active | IC50 [5]: 36.3 µM

CC1=NN(C(=O)CN2CCC(c3ccccc3)CC2)C(c2ccccc2O)C1 (stereo not drawn)
IC50 [1, 6]: 33.7 µM | IC50 [3, 7]: 23.3 µM | IC50 [4, 8]: 12.3 µM | IC50 [5]: 20.4 µM

CC[N+](C)(CC)CC(=O)N1N=C(C)CC1c1ccccc1OC (stereo not drawn)
IC50 [1, 6]: 5.15 µM | IC50 [2]: 3.44 µM | IC50 [3, 7]: 3.67 µM | IC50 [4, 8]: 3.32 µM | IC50 [5]: 4.17 µM

CCN(CC)CC(=O)N1N=C(c2cc3ccccc3oc2=O)CC1c1ccccc1 (stereo not drawn)
IC50 [1, 6]: 3.5 µM | IC50 [2]: 5.57 µM | IC50 [3, 7]: 11.4 µM | IC50 [4, 8]: 8.52 µM | IC50 [5]: 6.41 µM

O=C(CNC1CC1)N1N=C(c2cc3ccccc3oc2=O)CC1c1ccccc1 (stereo not drawn)
IC50 ([1]; bcap37): Not Active | IC50 ([3]; hepg2): Not Active | IC50 ([4]; mgc-803): Not Active | IC50 [5]: 28.5 µM

CC1=NN(C(=O)CN(C(C)C)C(C)C)C(c2ccccc2O)C1 (stereo not drawn)
IC50 [1, 6]: 4.96 µM | IC50 [3, 7]: 15.1 µM | IC50 [4, 8]: 31.2 µM | IC50 [5]: 32.3 µM

O=C(CN1CCOCC1)N1N=C(c2cc3ccccc3oc2=O)CC1c1ccccc1C(F)(F)F (stereo not drawn)
IC50 [1, 6]: 14.2 µM | IC50 [2]: 3.03 µM | IC50 [3, 7]: 21 µM | IC50 [4, 8]: 10 µM | IC50 [5]: 12.1 µM

CC1=NN(C(=O)COc2ccc(Cl)cc2)C(c2cc(Br)cc(Br)c2O)C1 (stereo not drawn)
IC50 [1, 6]: 46.3 µM | IC50 ([3]; hepg2): Not Active | IC50 [4, 8]: 50 µM | IC50 [5]: 40.2 µM

Cc1ccc(S(=O)(=O)N2N=C(c3cc4ccccc4oc3=O)CC2c2ccccc2)cc1 (stereo not drawn)
IC50 [1, 6]: 30.3 µM | IC50 ([3]; hepg2): Not Active | IC50 [4, 8]: 50.2 µM | IC50 [5]: 48.6 µM

O=C(CN1CCCC1)N1N=C(c2cc3ccccc3oc2=O)CC1c1ccccc1 (stereo not drawn)
IC50 ([1]; bcap37): Not Active | IC50 [3, 7]: 44.3 µM | IC50 ([4]; mgc-803): Not Active | IC50 [5]: 50.2 µM

COc1ccccc1C1CC(C)=NN1C(=O)C[N+]1(C)CCCC1 (stereo not drawn)
IC50 [1, 6]: 9.98 µM | IC50 [2]: 11 µM | IC50 [3, 7]: 32.2 µM | IC50 [4, 8]: 12.2 µM | IC50 [5]: 11.2 µM

CCC(=O)N1N=C(C)CC1c1cc(Br)cc(Br)c1O (stereo not drawn)
IC50 [1, 6]: 40.1 µM | IC50 [2]: 18.1 µM | IC50 [3, 7]: 41.4 µM | IC50 [4, 8]: 38.6 µM | IC50 [5]: 28.6 µM

CC(=O)Oc1ccccc1C1CC(C)=NN1C(=O)CN(C(C)C)C(C)C (stereo not drawn)
IC50 [1, 6]: 19.4 µM | IC50 [3, 7]: 34.1 µM | IC50 [4, 8]: 20.1 µM | IC50 [5]: 24.5 µM

CC(=O)Oc1ccccc1C1CC(C)=NN1C(=O)CN1CCCCC1 (stereo not drawn)
IC50 [1, 6]: 12.8 µM | IC50 [2]: 2.12 µM | IC50 [3, 7]: 19 µM | IC50 [4, 8]: 4.89 µM | IC50 [5]: 4.07 µM

CCCCCCN(CCCCCC)CC(=O)N1N=C(c2cc3ccccc3oc2=O)CC1c1ccccc1C(F)(F)F (stereo not drawn)
IC50 [1, 6]: 12.2 µM | IC50 [2]: 4.77 µM | IC50 [3, 7]: 12 µM | IC50 [4, 8]: 6.87 µM | IC50 [5]: 6.03 µM

CC1CCCN(CC(=O)N2N=C(c3cc4ccccc4oc3=O)CC2c2ccccc2)C1 (stereo not drawn)
IC50 ([1]; bcap37): Not Active | IC50 ([3]; hepg2): Not Active | IC50 ([4]; mgc-803): Not Active | IC50 [5]: 28.3 µM

CC1=NN(C(=O)CN2CCN(C)CC2)C(c2ccccc2O)C1 (stereo not drawn)
IC50 [1, 6]: 6.21 µM | IC50 [2]: 2.1 µM | IC50 ([3]; hepg2): Not Active | IC50 [4, 8]: 7.85 µM | IC50 [5]: 11.8 µM

NC(=O)C1CCN(CC(=O)N2N=C(c3cc4ccccc4oc3=O)CC2c2ccccc2)CC1 (stereo not drawn)
IC50 [1, 6]: 18.5 µM | IC50 [2]: 31.2 µM | IC50 [3, 7]: 19.3 µM | IC50 [4, 8]: 21.5 µM | IC50 [5]: 8.31 µM

O=c1oc2ccccc2cc1C1=NN(S(=O)(=O)c2ccc([N+](=O)[O-])cc2)C(c2ccccc2)C1 (stereo not drawn)
IC50 [1, 6]: 37 µM | IC50 [2]: 31.3 µM | IC50 ([3]; hepg2): Not Active | IC50 [4, 8]: 41.2 µM | IC50 [5]: 46.6 µM

CC1=NN(C(=O)CCl)C(c2cc(Br)cc(Br)c2O)C1 (stereo not drawn)
IC50 [1, 6]: 51.1 µM | IC50 [2]: 3.68 µM | IC50 [3, 7]: 3.35 µM | IC50 [4, 8]: 4.91 µM | IC50 [5]: 5.82 µM

CC(C)(C)OC(=O)N1CCN(CC(=O)N2N=C(c3cc4ccccc4oc3=O)CC2c2ccccc2)CC1 (stereo not drawn)
IC50 [1, 6]: 29.7 µM | IC50 [3, 7]: 28.4 µM | IC50 ([4]; mgc-803): Not Active | IC50 [5]: 36.4 µM

CC(=O)Oc1ccccc1C1CC(C)=NN1C(=O)CN1CCC(C(C)=O)CC1 (stereo not drawn)
IC50 [1, 6]: 20.1 µM | IC50 [2]: 3.54 µM | IC50 [3, 7]: 7.8 µM | IC50 [4, 8]: 4.12 µM | IC50 [5]: 6.8 µM

COc1cccc2c1C(=O)c1c(O)c3c(c(O)c1C2=O)C[C@@](O)(C(=O)CO)C[C@@H]3O[C@H]1C[C@H](N)[C@H](O)[C@H](C)O1 [DOXORUBICIN]
IC50 [1, 6]: 1.12 µM | IC50 [3, 7]: 1.34 µM | IC50 [5]: 0.87 µM
